{"source": "ChEMBL document CHEMBL4680290", "about": "“Design, synthesis and biological evaluation of novel chalcone-like compounds as potent and reversible pancreatic lipase inhibitors” (Bioorg Med Chem, 2021)", "key": {"[1]": {"molecular_target": "T1, Pancreatic triacylglycerol lipase (Sus scrofa, UniProt P00591)", "T1 sequence (P00591 whole entry)": "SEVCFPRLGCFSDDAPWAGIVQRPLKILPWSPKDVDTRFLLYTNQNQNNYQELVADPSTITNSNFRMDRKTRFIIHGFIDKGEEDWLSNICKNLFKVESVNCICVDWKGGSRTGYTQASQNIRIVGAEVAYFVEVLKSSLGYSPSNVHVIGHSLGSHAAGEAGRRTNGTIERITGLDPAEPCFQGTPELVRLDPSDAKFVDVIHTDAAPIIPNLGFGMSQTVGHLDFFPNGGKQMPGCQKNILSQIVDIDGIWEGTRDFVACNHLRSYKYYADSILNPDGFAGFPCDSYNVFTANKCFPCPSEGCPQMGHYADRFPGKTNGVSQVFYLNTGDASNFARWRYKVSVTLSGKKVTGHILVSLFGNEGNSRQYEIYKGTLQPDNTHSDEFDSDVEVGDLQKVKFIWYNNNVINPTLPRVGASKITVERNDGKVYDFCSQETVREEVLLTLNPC", "experiment": "Inhibition of porcine pancreatic lipase preincubated for 10 mins followed by 4-MUO addition and measured at 60 sec interval for 40 mins by multi plate micro plate reader", "how_it_was_run": "(§1)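 Porcine pancreatic lipase (type II) at 0.01 mg/mL final in 0.1 M citrate phosphate buffer pH 7.4 with inhibitor at various concentrations, vortexed, preincubated 10 min at 37 °C. Reaction started with 4-MUO, and fluorescence of released 4-MU read on a microplate reader. IC50 obtained by nonlinear regression; mean ± SD of triplicates.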"}, "[2]": {"experiment": "Metabolic stability in human liver microsomes assessed as half life in Phase II metabolic system at 10 uM measured by LC-UV method", "format": "ADME, Microsome", "how_it_was_run": "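Phase II system of human liver preparations, compound at 10 μM final. Remaining compound measured by UFLC-UV on an ODS column (2.1 × 150 mm, 2.2 μm) at 40 °C and 0.4 mL/min, with an acetonitrile / water (0.2% formic acid) gradient, detection at 370 nm. Half-life reported.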"}, "[3]": {"experiment": "Inhibition of porcine pancreatic lipase type 2", "set-up": "species or system Sus scrofa", "how_it_was_run": "as §1"}, "[4]": {"experiment": "Metabolic stability in artificial gastrointestinal fluids assessed as half life at 100 uM by LC-UV method", "how_it_was_run": "(§2)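 Artificial gastric or intestinal fluid (800 μL) prewarmed 3 min at 37 °C, then compound added to 100 μM final. Aliquots taken at 0, 0.5, 1, 2 and 4 h and quenched with equal volume of ice-cold acetonitrile. Half-life derived from remaining compound.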"}, "[5]": {"molecular_target": "T1, Pancreatic triacylglycerol lipase", "experiment": "Mixed type inhibition of porcine pancreatic lipase using 4MUO as substrate by Lineweaver-Burk plot analysis", "how_it_was_run": "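Kinetics of porcine pancreatic lipase with varied 4-MUO concentrations and increasing inhibitor doses, otherwise as in the standard assay (0.01 mg/mL enzyme, citrate phosphate pH 7.4, 37 °C, 4-MU fluorescence read-out). Inhibition mode and Ki taken from inhibition kinetic plots and Lineweaver-Burk plots, with a secondary plot of slopes. Nonlinear regression; mean ± SD of triplicates.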"}, "[6]": {"experiment": "Metabolic stability in artificial intestinal fluids assessed as half life at 100 uM by LC-UV method", "how_it_was_run": "as §2"}, "[7]": {"experiment": "Metabolic stability in human liver microsomes assessed as half life in Phase I metabolic system at 10 uM measured by LC-UV method", "format": "ADME, Microsome", "how_it_was_run": "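Phase I incubation with human liver preparations, compound or testosterone control at 10 μM final. Remaining compound quantified by LC-UV (ODS column, 40 °C, acetonitrile/0.2% formic acid water gradient, 0.4 mL/min, detection 370 nm) to give in vitro half-life.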"}}, "data": [{"smiles": "COc1cc(/C=C2\\Cc3ccc(NCCCCCCCCCCCCO)cc3C2=O)ccc1O", "values": [{"measurement": "IC50", "setting": "[1]", "value": 0.68, "unit": "µM"}]}, {"smiles": "O=C1/C(=C/c2ccccc2Cl)Cc2ccc(O)cc21", "values": [{"measurement": "IC50", "setting": "[1]", "value": "> 100", "unit": "µM"}]}, {"smiles": "COc1cc(/C=C2\\Cc3ccc(O)cc3C2=O)cc(OC)c1OC", "values": [{"measurement": "IC50", "setting": "[1]", "value": 14.8, "unit": "µM"}]}, {"smiles": "COc1cc(/C=C2\\Cc3ccccc3C2=O)ccc1O", "values": [{"measurement": "IC50", "setting": "[1]", "value": 6.94, "unit": "µM"}]}, {"smiles": "C=CCCCCNc1ccc2c(c1)C(=O)/C(=C/c1ccc(O)c(OC)c1)C2", "values": [{"measurement": "IC50", "setting": "[1]", "value": 25.1, "unit": "µM"}]}, {"smiles": "O=C1/C(=C/c2ccccc2F)Cc2ccc(O)cc21", "values": [{"measurement": "IC50", "setting": "[1]", "value": "> 100", "unit": "µM"}]}, {"smiles": "O=C(/C=C/c1ccccc1)c1ccccc1", "note": "[CHALCONE]", "values": [{"measurement": "IC50", "setting": "[1]", "value": 84.4, "unit": "µM"}]}, {"smiles": "O=c1ccc2ccc(O)cc2o1", "note": "[UMBELLIFERONE]", "values": [{"measurement": "half-life at 10 µM", "setting": "[2]", "value": 0.258, "unit": "h"}]}, {"smiles": "COc1cc(/C=C2\\Cc3ccc(N)cc3C2=O)ccc1O", "values": [{"measurement": "IC50", "setting": "[1]", "value": 12.4, "unit": "µM"}]}, {"smiles": "COc1cc(OC)c(/C=C2\\Cc3ccc(O)cc3C2=O)c(OC)c1", "values": [{"measurement": "IC50", "setting": "[1]", "value": 20.7, "unit": "µM"}]}, {"smiles": "O=C1/C(=C/c2cccc(Br)c2)Cc2ccc(O)cc21", "values": [{"measurement": "IC50", "setting": "[1]", "value": 14.8, "unit": "µM"}]}, {"smiles": "CCCOc1ccc2c(c1)C(=O)/C(=C/c1ccc(O)c(OC)c1)C2", "values": [{"measurement": "IC50", "setting": "[1]", "value": 2.54, "unit": "µM"}]}, {"smiles": "COc1ccc2c(c1)C(=O)/C(=C/c1ccc(O)c(OC)c1)C2", "values": [{"measurement": "IC50", "setting": "[1]", "value": 37.1, "unit": "µM"}]}, {"smiles": "COc1cc(/C=C2\\Cc3ccc(N4CCCCC4)cc3C2=O)ccc1O", "values": [{"measurement": "IC50", "setting": "[1]", "value": 3.32, "unit": "µM"}]}, {"smiles": "C=CCCCCN(CCCCC=C)c1ccc2c(c1)C(=O)/C(=C/c1ccc(O)c(OC)c1)C2", "values": [{"measurement": "IC50", "setting": "[1]", "value": 2.09, "unit": "µM"}]}, {"smiles": "CC(C)=CCc1cc(C(=O)/C=C/c2ccc(O)cc2)c(O)cc1O", "note": "[BROUSSOCHALCONE B]", "values": [{"measurement": "IC50", "setting": "[3]", "value": 5.7, "unit": "µM"}]}, {"smiles": "CCN(CC)c1ccc2c(c1)C(=O)/C(=C/c1ccc(O)c(OC)c1)C2", "values": [{"measurement": "IC50", "setting": "[1]", "value": 1.69, "unit": "µM"}]}, {"smiles": "COc1cc(OC)c(OC)cc1/C=C1\\Cc2ccc(O)cc2C1=O", "values": [{"measurement": "IC50", "setting": "[1]", "value": 35, "unit": "µM"}]}, {"smiles": "C=CCCCCCCCCNc1ccc2c(c1)C(=O)/C(=C/c1ccc(O)c(OC)c1)C2", "values": [{"measurement": "IC50", "setting": "[1]", "value": 84.1, "unit": "µM"}]}, {"smiles": "O=C1/C(=C/c2ccccc2)Cc2ccccc21", "values": [{"measurement": "IC50", "setting": "[3]", "value": 22.5, "unit": "µM"}]}, {"smiles": "COc1cc(/C=C2\\Cc3ccc(N(CCCCCCCCCCCCO)CCCCCCCCCCCCO)cc3C2=O)ccc1O", "values": [{"measurement": "T1/2", "setting": "[4]", "value": 3.89, "unit": "h"}, {"measurement": "half-life at 10 µM", "setting": "[2]", "value": 1.95, "unit": "h"}, {"measurement": "Ki", "setting": "[5]", "value": 0.12, "unit": "µM"}, {"measurement": "T1/2", "setting": "[6]", "value": "> 4", "unit": "h"}, {"measurement": "half-life at 10 µM", "setting": "[7]", "value": 3.68, "unit": "h"}, {"measurement": "IC50", "setting": "[1]", "value": 0.33, "unit": "µM"}]}, {"smiles": "O=C1/C(=C/c2ccc(F)cc2)Cc2ccc(O)cc21", "values": [{"measurement": "IC50", "setting": "[1]", "value": 32.7, "unit": "µM"}]}, {"smiles": "COc1cc(/C=C2\\Cc3ccc(N4CCCC4)cc3C2=O)ccc1O", "values": [{"measurement": "IC50", "setting": "[1]", "value": 3.5, "unit": "µM"}]}, {"smiles": "COc1cc(/C=C2\\Cc3ccc(OC(C)C)cc3C2=O)ccc1O", "values": [{"measurement": "IC50", "setting": "[1]", "value": 8.61, "unit": "µM"}]}, {"smiles": "CC(C)=CCc1c(O)ccc(C(=O)/C=C/c2ccc(O)cc2O)c1O", "note": "[MORACHALCONE A]", "values": [{"measurement": "IC50", "setting": "[3]", "value": 6.2, "unit": "µM"}]}, {"smiles": "O=C1/C(=C/c2ccc(Br)cc2)Cc2ccc(O)cc21", "values": [{"measurement": "IC50", "setting": "[1]", "value": 75.6, "unit": "µM"}]}, {"smiles": "O=C1/C(=C/c2ccccc2Br)Cc2ccc(O)cc21", "values": [{"measurement": "IC50", "setting": "[1]", "value": 28.9, "unit": "µM"}]}, {"smiles": "O=C1/C(=C/c2ccc(O)cc2)Cc2ccc(O)cc21", "values": [{"measurement": "IC50", "setting": "[1]", "value": "> 100", "unit": "µM"}]}, {"smiles": "CC(C)=CCc1c(O)ccc(C(=O)/C=C/c2ccc(O)cc2)c1O", "note": "[ISOBAVACHALCONE]", "values": [{"measurement": "IC50", "setting": "[3]", "value": 3.3, "unit": "µM"}]}, {"smiles": "O=C1/C(=C/c2ccc(Cl)c(Cl)c2)Cc2ccc(O)cc21", "values": [{"measurement": "IC50", "setting": "[1]", "value": 75.4, "unit": "µM"}]}, {"smiles": "COc1cc(/C=C2\\Cc3ccc(O)cc3C2=O)ccc1O", "values": [{"measurement": "IC50", "setting": "[1]", "value": 10.4, "unit": "µM"}]}, {"smiles": "COc1ccc(/C=C2\\Cc3ccc(O)cc3C2=O)c(OC)c1", "values": [{"measurement": "IC50", "setting": "[1]", "value": 24.8, "unit": "µM"}]}, {"smiles": "COc1cc(/C=C2\\Cc3ccc(N(CCC(C)CCCC(C)C)CCC(C)CCCC(C)C)cc3C2=O)ccc1O", "note": "(stereo unspecified)", "values": [{"measurement": "IC50", "setting": "[1]", "value": 0.83, "unit": "µM"}]}, {"smiles": "C=CCCCCCCCCN(CCCCCCCCC=C)c1ccc2c(c1)C(=O)/C(=C/c1ccc(O)c(OC)c1)C2", "values": [{"measurement": "IC50", "setting": "[1]", "value": 0.58, "unit": "µM"}]}, {"smiles": "COc1cc(/C=C2\\Cc3ccc(NCCC(C)CCCC(C)C)cc3C2=O)ccc1O", "note": "(stereo unspecified)", "values": [{"measurement": "IC50", "setting": "[1]", "value": 2.52, "unit": "µM"}]}, {"smiles": "O=C1/C(=C/c2ccc(O)cc2)Cc2ccccc21", "values": [{"measurement": "IC50", "setting": "[1]", "value": 14.9, "unit": "µM"}]}]}
